Compounds with a hit are over-represented: about 3.8% of the library has one in this group of screens.
Yeast lifespan up = extends the lifespan of yeast; S. cerevisiae growth with nicotinamide, OD615; deaD strain in restrictive glucose medium; inhibition of the nicotinamide effect, % at 10 µM; 130,000 tested, 0.68% active; AID 775;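 active means inhibition above a set limit, placed 3 SD over the median of all compounds, cut at about 26% in these data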;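 further: 0% = nicotinamide-treated wells and 100% = cells grown without nicotinamide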
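Material: Modified budding yeast, DeaD strain | Medium: Restrictive glucose medium | Probe or stimulus: 1.5 mM nicotinamide | Dosing: Single dose 10 µM compound, 0.25% DMSO | Times: 48 h at 30 °C | Technique: OD615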
sdo1 growth = sdo1-depleted yeast growth rescue. S. cerevisiae sdo1-depleted JHY4D growth rescue, OD600 30 h; hits give high values; pdr5 snq2 efflux-pump mutant strain. z-score at 10 µM. 140,000 tested, 0.21% active. AID 817;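 active means z-score above 3 at both the 24 hr and the 30 hr optical density reads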;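 further: z-score against mean and SD of all compound wells on the same plate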
BB579 growth dn = yeast BB579 growth reduction in restrictive medium | S. cerevisiae BB579 growth, OD615, 48 h | inhibition, % at 10 µM | 140,000 tested, 0.51% active | AID 804;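 active means inhibition above a set limit, 3 SD over the mean compound inhibition, cut at about 44% in these data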
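test system = yeast BB579 (DeaD) | buffer or medium = restrictive CSMM-D medium | doses = single compound dose of 10 µM, 0.25% DMSO final | times = 4 h preincubation and 48 h exposure at 30 °C | technique = culture absorbance at 615 nm | benchmarks = amphotericin B 10 µg/mL, positive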
Measles CPE = protection of cells from measles virus; AID 841; Measles virus-infected cells, CPE protection, absorbance; 140,000 tested, 1.5% active; protection (pct of control), % at 4 µM; in the data active means protection mostly above about 24%, no sharp cut-off; inactive means mostly below about 26%
RAM network inh = inhibitors of the yeast RAM network; S. cerevisiae dse1pr::URA3 reporter, 5-FOA growth OD615, 2 d; analog-sensitive cbk1-as2 kinase mutant strain; inhibition, % at 50 µM; 190,000 tested, 1.8% active; AID 868;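 active means inhibition above a set limit, 3 SD over mean compound inhibition, cut at about 8.4% in these data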;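 further: 0% = DMSO-only wells with no growth and 100% = 10 µM 1-NA-PP1 full growth; inhibition rescues growth on 5-FOA so higher OD means more RAM inhibition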
The depositor's hits bear a star.

Screening CCc1nc2ccccc2n1Cc1cc(=O)n2cc(C)ccc2n1 returned Yeast lifespan up -6, sdo1 growth -0.04, BB579 growth dn -47, Measles CPE 6 and RAM network inh 0.
CCOc1ccc(NC(=O)c2cc(SC)ccc2Cl)cc1 was read as Yeast lifespan up 0, sdo1 growth 0.38, BB579 growth dn -14, Measles CPE 18 and RAM network inh 2.
O=C(Nc1ncc2c(n1)-c1ccccc1OC2)c1cccc([N+](=O)[O-])c1 was read as RAM network inh 8.6*.
O=C(Nc1ccc(S(=O)(=O)Nc2ccccn2)cc1)C(F)(F)F was read as RAM network inh 1.
Screening CCOc1ccc(CCn2c(-c3ccco3)nc3ccccc3c2=O)cc1OCC returned Yeast lifespan up -9, sdo1 growth 0.84, BB579 growth dn -56, Measles CPE 44* and RAM network inh 7.
CCCC(=O)Nc1ccc(-c2cnc(-c3ccc(NC(=O)CCC)cc3)nc2)cc1 was read as Yeast lifespan up 2, sdo1 growth -0.52, BB579 growth dn -34, Measles CPE 26 and RAM network inh 4.
`CC(C)CNC(=S)NC(=O)c1ccc(F)cc1` gave Yeast lifespan up -5, sdo1 growth -0.07, BB579 growth dn 1, Measles CPE 3 and RAM network inh 0.
For Cc1ccnc(NC(c2ccccc2O)c2oc(CO)cc(=O)c2O)c1 (centres undefined) the results were RAM network inh 1.
Screening CCN=c1scc(-c2ccc(F)cc2)n1/N=C/c1ccccn1 returned RAM network inh -1.
For Cc1ccc(NC(=O)COC(=O)c2ccc(OCc3c(C)noc3C)cc2)cc1S(=O)(=O)N1CCOCC1 the results were Yeast lifespan up 3, sdo1 growth 0.79, BB579 growth dn -48, Measles CPE 9 and RAM network inh 11*.
Screening CC(C)CNC(=O)c1cccc(NC(=O)CSc2ccc(Cl)cc2)c1 returned Yeast lifespan up 10, sdo1 growth 0.21, BB579 growth dn -46, Measles CPE 2 and RAM network inh 9.8*.
For COc1ccccc1C(=O)C1CCCN(C(=O)c2cccc(-n3cccn3)c2)C1 (centres undefined) the results were RAM network inh 1.
For Cc1cc(=O)[nH]c(SCC(=O)OCc2ccccc2)c1C#N the results were RAM network inh 2.
Screening Cc1ccc2nc(-c3ccc(NS(=O)(=O)c4ccc(F)cc4)cc3)sc2c1 returned Yeast lifespan up -7, sdo1 growth -1.7, BB579 growth dn 91*, Measles CPE 10 and RAM network inh 4.
`CCOC(=O)C1=C(C)NC(=S)N(C=O)C1c1ccccc1` (centres undefined) gave RAM network inh 2.
Fc1cccc2sc(Nc3nnc(-c4ccco4)o3)nc12 was read as Yeast lifespan up 94*, sdo1 growth 0.54, BB579 growth dn -46, Measles CPE 12 and RAM network inh 2.
`Cc1cccc(N=Nc2ccc(O)c3ncccc23)c1` gave Yeast lifespan up -2, sdo1 growth -1.2, BB579 growth dn 91*, Measles CPE 3 and RAM network inh 5.
For COc1ccc(Cl)cc1N(CC(=O)Nc1ccccc1C(=O)NCc1ccco1)S(C)(=O)=O the results were Yeast lifespan up -19, sdo1 growth -0.14, BB579 growth dn 0, Measles CPE 46* and RAM network inh 1.
C=CCn1c(-c2ccc(OC)cc2)csc1=Nc1c(C)n(C)n(-c2ccccc2)c1=O was read as Yeast lifespan up 100*, sdo1 growth -0.71, BB579 growth dn -38, Measles CPE 2 and RAM network inh 2.
Screening CCC(C)NC(=O)c1ccccc1NC(=O)CN1C(=O)c2ccccc2S1(=O)=O (centres undefined) returned Yeast lifespan up -6, sdo1 growth -0.21, BB579 growth dn -14, Measles CPE 17 and RAM network inh 3.
Screening CN(C)CCOc1ccccc1Cc1ccccc1 returned Yeast lifespan up 1, sdo1 growth -0.62, BB579 growth dn -7, Measles CPE 44* and RAM network inh 1.
O=C(OCCN1C(=O)c2cccc3c(N4CCOCC4)ccc(c23)C1=O)c1cc(Cl)cc(Cl)c1 was read as Yeast lifespan up 0, sdo1 growth -0.08, BB579 growth dn -26, Measles CPE 9 and RAM network inh 8.5*.
Clc1ccc(OCc2nnc(-c3ccccc3Br)o2)c(Cl)c1 was read as Yeast lifespan up -10, sdo1 growth -1.2, BB579 growth dn -34, Measles CPE 12 and RAM network inh 3.
Cc1ccccc1N=C(NOCc1ccc(Cl)cc1Cl)c1nonc1N was read as Yeast lifespan up 0, sdo1 growth -1.7, BB579 growth dn -59, Measles CPE 2 and RAM network inh 7.
For COc1cccc2c(=O)n(CC(=O)Nc3ccccc3)ccc12 the results were Yeast lifespan up -4, sdo1 growth 0.44, BB579 growth dn 6, Measles CPE 90* and RAM network inh 2.
`COc1ccc(CCNC(=O)C2CCN(S(=O)(=O)c3cccc4nsnc34)CC2)cc1OC` gave Yeast lifespan up -15, sdo1 growth 1.4, BB579 growth dn -26, Measles CPE 5 and RAM network inh 2.
For O=C(Nc1nc(-c2cccs2)cs1)c1cccc(S(=O)(=O)N2CCCCC2)c1 the results were Yeast lifespan up -11, sdo1 growth -1.4, BB579 growth dn -34, Measles CPE 32* and RAM network inh 4.
Screening COc1ccc([C@H]2[C@H](C(=O)OC(C)(C)C)N3N=Cc4ccccc4C3C23C(=O)c2ccccc2C3=O)cc1OC (some centres undefined) returned Yeast lifespan up 38*, sdo1 growth 0.05, BB579 growth dn -11, Measles CPE 16 and RAM network inh 5.
`Cc1cc(C(=O)Cn2nnc3ccccc3c2=O)c(C)n1-c1ccccc1F` gave Yeast lifespan up 12, sdo1 growth -1.6, BB579 growth dn 0, Measles CPE 97* and RAM network inh 1.
For O=C(CSc1nnc(SCc2ccccc2)s1)NNC(=S)Nc1ccccc1 the results were Yeast lifespan up 1, sdo1 growth 0.3, BB579 growth dn -34, Measles CPE 6 and RAM network inh 10*.
`CCN(CC)S(=O)(=O)c1ccc(Cl)c(C(=O)Oc2cccc(-c3cnc4ccccc4n3)c2)c1` gave Yeast lifespan up -5, sdo1 growth -1.4, BB579 growth dn -22, Measles CPE 31* and RAM network inh 7.
`N#Cc1ccc(N2CCN(C(=O)c3cccc(F)c3)CC2)c(F)c1` gave Yeast lifespan up -11, sdo1 growth 0.49, BB579 growth dn 3, Measles CPE 5 and RAM network inh 0.

Screening results deposited in PubChem by several laboratories.
